Measurements as given in ChEMBL document CHEMBL1129428 (J Med Chem, 1996).
Values joined by “and” are separate entries in the source; they are usually repeats but may differ in a detail not shown here. Equal entries are not always repeated.

What was measured:
[1] = tested on: Rattus norvegicus; assay: Compound was tested for anticonvulsant activity after Oral Administration into Rats by using MES screen test after 4h,dose 12.5 mg/kg; No activity was demonstarted; type: functional, organism-based; design: dose 12.5 mg/kg
Method in brief: (§1)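 Rats received the compound orally. […] Rats were tested in the MES screen at 0.25, 0.5, 1, 2 and 4 h. Each value is the number of rats protected out of 4. The test followed NINDS procedures.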

[2] = tested on: Rattus norvegicus; assay: Compound was tested for anticonvulsant activity after Oral Administration into Rats by using MES screen test after 2h,dose 12.5 mg/kg; No activity was demonstarted; type: functional, organism-based; design: dose 12.5 mg/kg; method in brief: as §1
[3] = tested on: Mus musculus; assay: Compound was tested for anticonvulsant activity after intraperitoneal injection into mice by using MES screen test after 1h,dose 12.50 mg/kg; type: functional; conditions: ip
[4] = Protection index = TD50/ED50 (MES); conditions: mouse, in vivo; read-out: PI
[5] = tested on: Rattus norvegicus; assay: Compound was tested for anticonvulsant activity after Oral Administration into Rats by using MES screen test after 0.25h,dose 12.5 mg/kg; number of rats out of four which were protected; type: functional; method in brief: as §1
[6] = tested on: Rattus norvegicus; assay: Compound was tested for anticonvulsant activity after Oral Administration into Rats by using MES screen test after 1h,dose 12.5 mg/kg; number of rats out of four which were protected; type: functional; method in brief: as §1
[7] = tested on: Mus musculus; assay: Compound was tested for toxicity after intraperitoneal injection into mice by using toxicity screen test after 4 hr; type: organism-based; conditions: in vivo, ip
Method in brief: (§2)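 Mice injected intraperitoneally at 30, 100 and 300 mg/kg and examined 0.5 and 4 h afterwards. Each entry is the minimum dose giving activity (MES protection, scPTZ protection, or rotorod failure for neurotoxicity) in half or more of the mice. Activity is called absent if nothing occurs at 300 mg/kg.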

[8] = tested on: Mus musculus; assay: Anticonvulsant activity after intraperitoneal injection into mice by using scPTZ screen after 0.5 hr; type: functional
[9] = tested on: Rattus norvegicus; assay: Compound was tested for anticonvulsant activity after Oral Administration into Rats by using MES screen test after 0.5h,dose 12.5 mg/kg; No activity was demonstarted; type: functional, organism-based; design: dose 12.5 mg/kg; method in brief: as §1
[10] = tested on: Mus musculus; assay: Anticonvulsant activity after intraperitoneal injection into mice by using MES screen test after 0.5 hr; type: functional
[11] = tested on: Mus musculus; assay: Anticonvulsant activity after intraperitoneal injection into mice by using scPTZ screen test after 4 hr; type: functional
[12] = Compound was tested for toxicity after intraperitoneal injection into mice by using neurotoxicity screen test after 2 hr; type: organism-based; conditions: mouse, in vivo, ip
Method in brief: (§3)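 Quantitative intraperitoneal mouse testing in the MES, scPTZ or rotorod neurotoxicity screens at the peak time given for each compound (0.25–2 h). ED50 or TD50 reported in mg/kg with 95% CI and slope (SE).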

[13] = tested on: Mus musculus; assay: Anticonvulsant activity after intraperitoneal injection into mice measured in a maximal electroshock scree (MES) screen; type: functional
[14] = Compound was tested for toxicity after intraperitoneal injection into mice by using neurotoxicity screen test after 0.25 hr; conditions: mouse, in vivo, ip
[15] = tested on: Mus musculus; assay: Anticonvulsant activity after intraperitoneal injection into mice by using MES screen test after 0.25 hr; type: functional
[16] = Compound was tested for toxicity after oral administration in rat by using neurotoxicity screen test after 0.5 hr; conditions: in vivo
[17] = tested on: Mus musculus; assay: Compound was tested for anticonvulsant activity after intraperitoneal injection into mice by using scPTZ screen test after 0.25 hr; type: functional; conditions: ip; method in brief: as §3
[18] = tested on: Mus musculus; assay: Compound was tested for anticonvulsant activity after intraperitoneal injection into mice by using scPTZ screen test after 2 hr; type: functional; conditions: ip; method in brief: as §3
[19] = tested on: Mus musculus; assay: Compound was tested for anticonvulsant activity after intraperitoneal injection into mice by using MES screen test after 2 hr; type: functional; conditions: ip; method in brief: as §3
[20] = tested on: Mus musculus; assay: Toxicity after intraperitoneal injection into mice by using toxicity screen test after 0.5 hr; type: organism-based; conditions: in vivo, ip; method in brief: as §2
[21] = tested on: Rattus norvegicus; assay: Compound was tested for anticonvulsant activity after Oral Administration into rat by using MES screen test after 6 hr; type: functional
Method in brief: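 Oral dosing in rats, maximal electroshock challenge, with ED50, 95% CI, slope and SE determined at the time listed for each compound (0.25 to 6 h range).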

[22] = tested on: Rattus norvegicus; assay: Anticonvulsant activity after oral administration into rats; type: functional; design: concentration or dose not given beside the values
[23] = tested on: Rattus norvegicus; assay: Compound was tested for anticonvulsant activity after Oral Administration into Rats by using MES screen test after 4h,dose 12.5 mg/kg; number of rats out of four which were protected; type: functional; method in brief: as §1
[24] = tested on: Rattus norvegicus; assay: Compound was tested for anticonvulsant activity after Oral Administration into Rats by using MES screen test after 2h,dose 12.5 mg/kg; number of rats out of four which were protected; type: functional; method in brief: as §1
[25] = tested on: Rattus norvegicus; assay: Compound was tested for anticonvulsant activity after Oral Administration into Rats by using MES screen test after 0.25h,dose 12.5 mg/kg; No activity was demonstarted; type: functional, organism-based; design: dose 12.5 mg/kg; method in brief: as §1
[26] = tested on: Rattus norvegicus; assay: Compound was tested for anticonvulsant activity after Oral Administration into rat by using MES screen test after 2 hr dose 12.5 mg/kg; type: functional
[27] = tested on: Rattus norvegicus; assay: Compound was tested for anticonvulsant activity after Oral Administration into Rats by using MES screen test after 1h,dose 12.50 mg/kg; number of rats out of four which were protected; type: functional; conditions: dose 12.5 mg/kg; method in brief: as §1
[28] = tested on: Rattus norvegicus; assay: Compound was tested for anticonvulsant activity after Oral Administration into Rats by using MES screen test after 2h,dose 12.50 mg/kg; number of rats out of four which were protected; type: functional; conditions: dose 12.5 mg/kg; method in brief: as §1
[29] = tested on: Rattus norvegicus; assay: Compound was tested for anticonvulsant activity after Oral Administration into rat by using MES screen test after 4 hr; type: functional
Method in brief: (§4)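 Rats dosed orally, typically at 50 mg/kg first, then mostly 12.5 mg/kg (some compounds at 30 mg/kg), and tested by maximal electroshock. Four rats per compound, scored at 0.25, 0.5, 1, 2 and 4 h as the number of rats protected out of 4.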

[30] = tested on: Rattus norvegicus; assay: Compound was tested for anticonvulsant activity after Oral Administration into Rats by using MES screen test after 0.5h,dose 12.50 mg/kg; number of rats out of four which were protected; type: functional; conditions: dose 12.5 mg/kg; method in brief: as §1
[31] = tested on: Mus musculus; assay: Anticonvulsant activity after intraperitoneal injection into mice by using toxicity screen test after 0.5 hr; type: organism-based; conditions: in vivo, ip
[32] = Compound was tested for toxicity after intraperitoneal injection into mice by using neurotoxicity screen test after 1 hr; type: organism-based; conditions: mouse, in vivo, ip; method in brief: as §3
[33] = tested on: Rattus norvegicus; assay: Compound was tested for anticonvulsant activity after Oral Administration into Rats by using MES screen test after 0.25h,dose 12.50 mg/kg; number of rats out of four which were protected; type: functional; conditions: dose 12.5 mg/kg; method in brief: as §1
[34] = tested on: Rattus norvegicus; assay: Compound was tested for anticonvulsant activity after Oral Administration into Rats by using MES screen test after 4h,dose 12.50 mg/kg; number of rats out of four which were protected; type: functional; conditions: dose 12.5 mg/kg; method in brief: as §1
[35] = Compound was tested for toxicity after oral administration in rat by using neurotoxicity screen test after 2 hr; type: organism-based; conditions: in vivo
Method in brief: (§5)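 Rat neurotoxicity after oral dosing, observed at 0.25, 0.5, 1, 2, 4, 6, 8 and 24 h (8 h omitted for one compound).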

[36] = tested on: Rattus norvegicus; assay: Compound was tested for anticonvulsant activity after Oral Administration into rat by using MES screen test after 2 hr; type: functional; method in brief: as §4
[37] = tested on: Mus musculus; assay: Compound was tested for anticonvulsant activity after intraperitoneal injection into mice by using MES screen test after 1 hr; type: functional; conditions: ip; method in brief: as §3
[38] = Partition coefficient (logP); type: physicochemical; conditions: octanol/water
Method in brief: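 Partition between 1-octanol and buffer at pH 7.4, with solutions prepared in 1-octanol before buffer is added. Quantified by UV, using λmax and ε values measured in 1-octanol.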

[39] = (§6) Protection index = TD50/ED50 (MES); type: ADME; conditions: read-out: TI
[40] = Compound was tested for toxicity after oral administration in rat by using neurotoxicity screen test after 0.25-24 hr; type: organism-based; conditions: in vivo; method in brief: as §5
[41] = Compound was tested for toxicity after intraperitoneal injection into mice by using neurotoxicity screen test after 4 hr; type: organism-based; conditions: mouse, in vivo, ip; method in brief: as §2
[42] = tested on: Mus musculus; assay: Compound was tested for anticonvulsant activity after intraperitoneal injection into mice by using MES screen test at 1 hr; type: functional; conditions: ip; method in brief: as §3
[43] = tested on: Mus musculus; assay: Compound was tested for anticonvulsant activity after intraperitoneal injection into mice by using scPTZ screen test after 1 hr; type: functional; conditions: ip; method in brief: as §3
[44] = Compound was tested for toxicity after intraperitoneal injection into mice by using neurotoxicity screen test after 0.5 hr; conditions: mouse, in vivo, ip
[45] = species on record: Rattus norvegicus; assay: as §6; type: ADME, organism-based; conditions: in vivo
[46] = Compound was tested for toxicity after oral administration in rat by using neurotoxicity screen test after 4 hr; type: organism-based; conditions: in vivo; method in brief: as §5
[47] = Protection index = TD50/ED50; type: ADME; conditions: read-out: PI

Structure (SMILES)	selectivity ratio [4]	Activity [6]	Dose [7]	Dose [8]	Dose [10]	TD50 at 2 h [12]	Dose [13]	ED50 [18]	Dose [20]	Activity [22]	Activity [23]	Activity [24]	Activity [25]	ED50 [36]	other results
Cc1ccc(C)c(Oc2ccc(/C=N/NC(N)=O)cc2)c1	10.3	1	300 mg/kg	30 mg/kg	100 mg/kg	356 mg/kg	100 mg/kg	–	–	–	–	–	–	–	Activity [1]: No activity; Activity [2]: No activity; ED50 [3]: 34.7 mg/kg; Activity [5]: 1; Activity [9]: No activity; Dose [11]: 300 mg/kg
CCCC(CCC)C(=O)O [VALPROIC ACID]	–	–	–	300 mg/kg	–	–	–	–	–	–	–	–	–	–	TD50 at 0.25 h [14]: 483 mg/kg; ED50 [15]: 287 mg/kg; TD50 at 0.5 h [16]: 859 mg/kg; ED50 [17]: 209 mg/kg
CCc1ccc(Oc2ccc(/C=N/NC(N)=O)cc2)cc1	3.32	4	100 mg/kg	300 mg/kg	30 mg/kg	34 mg/kg	30 mg/kg	> 100 mg/kg	300 mg/kg	2	4	4	No activity	–	ED50 [19]: 10.3 mg/kg; ED50 [21]: 6.48 mg/kg
NC(=O)N/N=C/c1ccc(Oc2cc(F)ccc2F)cc1	–	1	300 mg/kg	100 mg/kg	100 mg/kg	–	300 mg/kg	–	300 mg/kg	1	1	–	No activity	–	ED50 [26]: 11.4 mg/kg
NC(=O)N/N=C/c1ccc(Oc2ccc(Cl)cc2F)cc1	–	–	30 mg/kg	–	30 mg/kg	–	30 mg/kg	> 45 mg/kg	–	–	–	–	–	–	Activity [27]: 4; Activity [28]: 4; ED50 [29]: 1.13 mg/kg; ED50 [19]: 3.31 mg/kg; Activity [30]: 4; Dose [31]: 100 mg/kg; TD50 at 1 h [32]: 36.3 mg/kg; Activity [33]: 2; Activity [34]: 4; TD50 at 2 h [35]: > 90 mg/kg
C/C(=N/NC(N)=O)c1ccc(Oc2ccc(F)cc2)cc1	5.22	4	100 mg/kg	100 mg/kg	30 mg/kg	60.7 mg/kg	30 mg/kg	–	300 mg/kg	4	4	4	No activity	3.37 mg/kg	ED50 [37]: 11.6 mg/kg; ED50 [17]: > 80 mg/kg; logP [38]: 2.03; selectivity ratio [39]: 32.3; TD50 at 2 h [35]: 109 mg/kg
Cc1ccc(Sc2ccc(/C=N/NC(N)=O)cc2)cc1	–	4	100 mg/kg	100 mg/kg	30 mg/kg	–	30 mg/kg	–	300 mg/kg	–	4	4	No activity	3.65 mg/kg	TD50 [40]: > 500 mg/kg; TD50 at 4 h [41]: 197 mg/kg; ED50 [42]: 9.46 mg/kg; Activity [9]: No activity; ED50 [43]: > 300 mg/kg; Dose [11]: 100 mg/kg
O=C1NC(=O)C(c2ccccc2)(c2ccccc2)N1 [PHENYTOIN]	–	–	100 mg/kg	–	30 mg/kg	–	30 mg/kg	–	100 mg/kg	–	–	–	–	–	TD50 [40]: > 500 mg/kg; TD50 at 0.5 h [44]: 41.2 mg/kg; ED50 [43]: > 50 mg/kg
CC/C(=N/NC(N)=O)c1ccc(Oc2ccc(F)cc2)cc1	–	4	100 mg/kg	100 mg/kg	30 mg/kg	35.3 mg/kg	30 mg/kg	12.8 mg/kg	300 mg/kg	2	4	4	No activity	4.25 mg/kg	PI [45]: 6.45 and 16.9; TD50 at 4 h [46]: > 72 mg/kg; ED50 [37]: 5.46 mg/kg; selectivity ratio [47]: 2.75
